ChEMBL document CHEMBL3992553, “New nitrofurans amenable by isocyanide multicomponent chemistry are active against multidrug-resistant and poly-resistant Mycobacterium tuberculosis” (Bioorg Med Chem, 2017)
Values after ≈ are worked out from the molar mass of the structure shown.

System: Bacillus subtilis
Experiment: Antibacterial activity against Bacillus subtilis MTCC 121 after 24 hrs by well diffusion method
Assay type: functional
Details: MTCC 121, 24 h
`O=C(NCc1cn(-c2ccccc2)nn1)c1ccc([N+](=O)[O-])o1` showed an MIC of 7.8 µg/mL (≈ 24.9 µM).

System: not listed separately
Experiment: (§1) Cytotoxicity against mouse L929 cells assessed as reduction in cell viability after 5 days by WST1 assay
Assay type: cell-based
Details: mouse, L929 cells
Method in brief: (§2)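 KB-3-1 or L929 cells, 1500 per well, in DMEM + 5% FBS. Exposed to serially diluted compound for 5 days. WST-1 added, plates incubated at 37 °C (20 min for KB-3-1), absorbance read at 450 nm (reference 600 nm). Viability given as % of controls.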
Compound `CC1(C(=O)NC2CCCCC2)CCCC(=O)N1/N=C/c1ccc([N+](=O)[O-])o1` (centres undefined) has an IC90 at 120 h of over 100 µM.

System: L929
Experiment: as §1
Assay type: cell-based
Details: Mus musculus, L929, 120 h
Method in brief: as §2
Compound `CC1(C(=O)NC2CCCCC2)CCCC(=O)N1/N=C/c1ccc([N+](=O)[O-])o1` (centres undefined) has an IC50 of 50 to 50.2 µM.

System: not listed separately
Experiment: (§3) Cytotoxicity against human KB-3-1 cells assessed as reduction in cell viability after 5 days by WST1 assay
Assay type: cell-based
Details: human, KB-3-1 cells
Method in brief: as §2
`CC1(C(=O)NC2CCCCC2)CCCC(=O)N1/N=C/c1ccc([N+](=O)[O-])o1` (centres undefined) gave an IC90 at 120 h of 100 µM.

System: KB 3-1
Experiment: as §3
Assay type: cell-based
Details: Homo sapiens, KB 3-1, 120 h
Method in brief: as §2
Work on `CC1(C(=O)NC2CCCCC2)CCCC(=O)N1/N=C/c1ccc([N+](=O)[O-])o1` (centres undefined) yielded an IC50 of 61 µM.

System: not listed separately
Experiment: Cytotoxicity against human FS4-LTM cells assessed as reduction in cell viability after 24 hrs by WST1 assay
Assay type: cell-based
Details: Homo sapiens, FS4-LTM, 24 h
Method in brief: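 FS4-LTM conditionally immortalized human fibroblasts, kept without doxycycline for primary-like behaviour, in DMEM + 5% FBS. Exposed to serially diluted compound for 24 h. WST-1 added, plates incubated at 37 °C, absorbance read at 450 nm (reference 600 nm). Viability given as % of controls set to 100%.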
Work on `CC1(C(=O)NC2CCCCC2)CCCC(=O)N1/N=C/c1ccc([N+](=O)[O-])o1` (centres undefined) yielded an IC50 of 19.3 to 100 µM.

Same assay, conditions: human, FS4-LTM cells
Compound `CC1(C(=O)NC2CCCCC2)CCCC(=O)N1/N=C/c1ccc([N+](=O)[O-])o1` (centres undefined) has an IC90 at 24 h of at least 100 µM.

System: Enterococcus faecium
Experiment: Antibacterial activity against Enterococcus faecium DSM 20477 after 18 hrs
Assay type: functional
Details: DSM 20477, 18 h
Method in brief: (§4)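 Broth microdilution MIC. Gram-negatives grown overnight at 37 °C in Müller-Hinton broth + 1% glucose, pH 7.2; Gram-positives in trypticase soy broth with yeast extract, pH 7.2. Inoculum 5×10^5 cfu/mL final. Serial dilutions from 100 µM down to 0.2 µM, DMSO ≤1%. 18 h at 37 °C, moist; OD600. MIC = lowest concentration completely suppressing growth.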
Work on `CC1(C(=O)NC2CCCCC2)CCCC(=O)N1/N=C/c1ccc([N+](=O)[O-])o1` (centres undefined) yielded an MIC of over 100 µM.

System: Mycobacterium tuberculosis
Experiment: Antimycobacterial activity against Mycobacterium tuberculosis H37Rv after 7 days by REMA
Assay type: functional
Details: 168 h
Method in brief: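 REMA. 3-week H37Rv culture (2nd generation on Löwenstein–Jensen) vortexed with glass beads, set to 1.0 McFarland in 7H9, diluted 20-fold in 7H9 + OADC. 2-fold dilutions, final 1.6–400 µg/mL, 200 µL wells. 7 days at 35 °C, then resazurin 18 h. Fluorescence ex 520/em 590. MIC where signal plateaued or matched the 1% population control (t test).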
With `CC1(C(=O)NC2CCCCC2)CCCC(=O)N1/N=C/c1ccc([N+](=O)[O-])o1` (centres undefined) the MIC was 33 µM (≈ 12.4 µg/mL).

System: Staphylococcus aureus
Experiment: Antibacterial activity against methicillin-resistant Staphylococcus aureus DSM 11822 after 18 hrs
Assay type: functional
Details: DSM 11822, 18 h
Method in brief: as §4
With `CC1(C(=O)NC2CCCCC2)CCCC(=O)N1/N=C/c1ccc([N+](=O)[O-])o1` (centres undefined) the MIC was 100 µM (≈ 37.6 µg/mL).

System: Escherichia coli
Experiment: Growth inhibition of Escherichia coli DSM 1116 at 100 uM after 18 hrs relative to control
Assay type: functional
Details: DSM 1116, 18 h, read-out: GI
Method in brief: (§5)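 Gram-negative culture grown overnight at 37 °C in Müller-Hinton broth + 1% glucose, pH 7.2, then tested at 5×10^5 cfu/mL final. Compound at 100 µM from DMSO stock, DMSO ≤1%. Incubated 18 h at 37 °C under moist conditions. OD600 read; value reported as % growth inhibition.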
`CC1(C(=O)NC2CCCCC2)CCCC(=O)N1/N=C/c1ccc([N+](=O)[O-])o1` (centres undefined) gave an inhibition of growth at 100 µM of 81%.

System: Staphylococcus aureus
Experiment: Antibacterial activity against Staphylococcus aureus MLS16 MTCC 2940 after 24 hrs by well diffusion method
Assay type: functional
Details: MLS16 MTCC 2940, 24 h
For `O=C(NCc1cn(-c2ccccc2)nn1)c1ccc([N+](=O)[O-])o1`, the MIC was 1.9 µg/mL (≈ 6.06 µM).

System: Pseudomonas aeruginosa
Experiment: Growth inhibition of Pseudomonas aeruginosa PA7 DSM 24068 at 100 uM after 18 hrs relative to control
Assay type: functional
Details: PA7 DSM 24068, 18 h, read-out: GI
Method in brief: as §5
`CC1(C(=O)NC2CCCCC2)CCCC(=O)N1/N=C/c1ccc([N+](=O)[O-])o1` (centres undefined) gave an inhibition of growth at 100 µM of 88%.

System: Klebsiella pneumoniae
Experiment: Antibacterial activity against Klebsiella pneumoniae DSM 11678 after 18 hrs
Assay type: functional
Details: DSM 11678, 18 h
Method in brief: as §4
`CC1(C(=O)NC2CCCCC2)CCCC(=O)N1/N=C/c1ccc([N+](=O)[O-])o1` (centres undefined) gave an MIC of over 100 µM.

System: Staphylococcus aureus
Experiment: Antibacterial activity against methicillin-resistant Staphylococcus aureus RKI 11-02670 after 18 hrs
Assay type: functional
Details: RKI 11-02670, 18 h
Method in brief: as §4
Compound `CC1(C(=O)NC2CCCCC2)CCCC(=O)N1/N=C/c1ccc([N+](=O)[O-])o1` (centres undefined) has an EC50 of 70 µM and an MIC of 100 µM (≈ 37.6 µg/mL).

System: not listed separately
Experiment: (§6) Cytotoxicity against human MCF7 cells assessed as reduction in cell viability after 5 days by WST1 assay
Assay type: cell-based
Details: human, MCF7 cells
Method in brief: (§7)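 MCF-7 cells, 3000 per well, in RPMI + 5% FBS, 0.5% NEAA, 0.5% GlutaMAX and insulin 5 µg/mL. Exposed to serially diluted compound for 5 days. WST-1 incubation 2 h at 37 °C, absorbance read at 450 nm (reference 600 nm). Viability given as % of controls.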
Compound `CC1(C(=O)NC2CCCCC2)CCCC(=O)N1/N=C/c1ccc([N+](=O)[O-])o1` (centres undefined) has an IC90 at 120 h of 100 µM.

System: MCF7
Experiment: as §6
Assay type: cell-based
Details: Homo sapiens, MCF7, 120 h
Method in brief: as §7
Work on `CC1(C(=O)NC2CCCCC2)CCCC(=O)N1/N=C/c1ccc([N+](=O)[O-])o1` (centres undefined) yielded an IC50 of 19 µM.

System: Acinetobacter baumannii
Experiment: Antibacterial activity against Acinetobacter baumannii DSM 30007 after 18 hrs
Assay type: functional
Details: DSM 30007, 18 h
Method in brief: as §4
In the case of `CC1(C(=O)NC2CCCCC2)CCCC(=O)N1/N=C/c1ccc([N+](=O)[O-])o1` (centres undefined), the MIC is reported as over 100 µM.
